# Active and inactive are the calls of the source. No cut-off for these calls is given here.
# Columns and labels:
# BXPC-3 = assay: Growth inhibition of human BxPC3 cells after 48 hrs by sulforhodamine B assay; type: functional; conditions: BXPC-3, 48 h
# Procedure, shortened: (§1)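 NCI sulforhodamine B assay. Cells were seeded in 5% FBS/RPMI-1640 and incubated 24 h. Serial compound dilutions were then added for 48 h. Cells were fixed with trichloroacetic acid, stained with SRB and read by microplate reader. GI50 is the concentration giving 50% reduction in net protein increase, calculated from optical density data.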
# Neisseria gonorrhoeae [1] = assay: Antibacterial activity against Neisseria gonorrhoeae ATCC 49226 by broth microdilution method; type: functional
# Procedure, shortened: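 Broth microdilution followed NCCLS standard methods. Compounds were reconstituted in sterile DMSO and diluted in the appropriate medium immediately before testing. MIC was taken as the lowest concentration giving no visible growth (optically clear). Assays were repeated on separate days.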
# [2] = Solubility of the compound in water; type: physicochemical; conditions: buffer
# Procedure, shortened: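 Solubility expressed as amount dissolving in 1 mL H₂O at 25 °C.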
# P388 = assay: Growth inhibition of mouse P388 cells after 48 hrs by Z1 Beckman/Coulter particle counter analysis; type: functional; conditions: P388, 48 h, read-out: ED50 (the source's name)
# Procedure, shortened: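 Mouse P388 leukemia cells were incubated 24 h in 10% horse serum/Fisher medium, then exposed 48 h to serial compound dilutions. ED50 was calculated from cell counts on a Coulter Z1 particle counter.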
# NCI-H460 = assay: Growth inhibition of human NCI-H460 cells after 48 hrs by sulforhodamine B assay; type: functional; conditions: NCI-H460, 48 h; procedure, shortened: as §1
# SF-268 = assay: Growth inhibition of human SF268 cells after 48 hrs by sulforhodamine B assay; type: functional; conditions: SF-268, 48 h; procedure, shortened: as §1
# DU-145 = assay: Growth inhibition of human DU145 cells after 48 hrs by sulforhodamine B assay; type: functional; conditions: DU-145, 48 h; procedure, shortened: as §1
# HUVEC [3] = assay: Antiangiogenic activity in HUVEC assessed as cell growth at 0.01 ug/ml after 24 hrs by sulforhodamine B assay relative to control; type: functional, Homo sapiens
# HUVEC [4] = assay: Antiangiogenic activity in HUVEC assessed as reduction of number of junctions at 0.001 ug/ml after 24 hrs by matrigel assay relative to control; type: functional, Homo sapiens; parameters: scale not given: the % may be the effect or the level left
# Procedure, shortened: (§2)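 Commercial HUVECs grown in EGM-2 were seeded at 2 × 10⁵ cells/mL onto Matrigel, which had been polymerized 15 min at rt and then 30 min at 37 °C, per NCI DTP protocol. Compound was added and cells were incubated 24 h, then imaged by inverted microscopy. Cord length and junction number were scored against untreated control on a scale from − (none) to +++ (same as control), with ++ = 50% of control.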
# HUVEC [5] = assay: Antiangiogenic activity in HUVEC assessed as cell growth inhibition after 48 hrs by sulforhodamine B assay; type: functional, cell-based; conditions: Homo sapiens
# Procedure, shortened: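 HUVECs were grown in EGM-2 medium and tested with the standard SRB growth assay following NCI Developmental Therapeutics Program Matrigel antiangiogenesis protocols. IC50 (concentration causing 50% inhibition) was calculated from plotted data.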
# [6] = Growth inhibition of human KAT4 cells after 48 hrs by sulforhodamine B assay; type: functional; conditions: KAT-4, 48 h
# SW-1736 = assay: Growth inhibition of human SW1736 cells after 48 hrs by sulforhodamine B assay; type: functional; conditions: SW-1736, 48 h
# HUVEC [7] = assay: Antiangiogenic activity in HUVEC assessed as reduction of cord length at 0.001 ug/ml after 24 hrs by matrigel assay relative to control; type: functional, Homo sapiens; parameters: scale not given: the % may be the effect or the level left; procedure, shortened: as §2
# HUVEC [8] = assay: Antiangiogenic activity in HUVEC assessed as cell growth at 0.001 ug/ml after 24 hrs by sulforhodamine B assay relative to control; type: functional, Homo sapiens; conditions: Homo sapiens, HUVEC, 24 h; read-out: Activity
# KM-20L2 = assay: Growth inhibition of human KM20L2 cells after 48 hrs by sulforhodamine B assay; type: functional; conditions: KM-20L2, 48 h; procedure, shortened: as §1
# HUVEC [9] = assay: Antiangiogenic activity in HUVEC assessed as cell growth at 0.0001 ug/ml after 24 hrs by sulforhodamine B assay relative to control; type: functional, Homo sapiens
# HUVEC [10] = assay: Antiangiogenic activity in HUVEC assessed as cell growth at 0.00001 ug/ml after 24 hrs by sulforhodamine B assay relative to control; type: functional; conditions: Homo sapiens, read-out: Activity
# MCF7 = assay: Growth inhibition of human MCF7 cells after 48 hrs by sulforhodamine B assay; type: functional; conditions: MCF7, 48 h; procedure, shortened: as §1
# HUVEC [11] = assay: Antiangiogenic activity in HUVEC assessed as cell growth at 0.1 ug/ml after 24 hrs by sulforhodamine B assay relative to control; type: functional, Homo sapiens
# SK-N-AS = assay: Growth inhibition of human SK-N-AS cells after 48 hrs by sulforhodamine B assay; type: functional; procedure, shortened: as §1
# SK-N-SH = assay: Growth inhibition of human SK-N-SH cells after 48 hrs by sulforhodamine B assay; type: functional; procedure, shortened: as §1
# HUVEC [12] = assay: Antiangiogenic activity in HUVEC assessed as reduction of cord length at 0.01 ug/ml after 24 hrs by matrigel assay relative to control; type: functional, Homo sapiens; parameters: scale not given: the % may be the effect or the level left; procedure, shortened: as §2
# IMR-32 = assay: Growth inhibition of human IMR32 cells after 48 hrs by sulforhodamine B assay; type: functional; conditions: IMR-32, 48 h; procedure, shortened: as §1
# HUVEC [13] = assay: Antiangiogenic activity in HUVEC assessed as reduction of number of junctions at 0.01 ug/ml after 24 hrs by matrigel assay relative to control; type: functional, Homo sapiens; parameters: scale not given: the % may be the effect or the level left; procedure, shortened: as §2
# HUVEC [14] = assay: Antiangiogenic activity in HUVEC assessed as reduction of number of junctions at 0.1 ug/ml after 24 hrs by matrigel assay relative to control; type: functional, cell-based; conditions: Homo sapiens; procedure, shortened: as §2
# HUVEC [15] = assay: Antiangiogenic activity in HUVEC assessed as reduction of cord length at 0.1 ug/ml after 24 hrs by matrigel assay relative to control; type: functional, cell-based; conditions: Homo sapiens; procedure, shortened: as §2
# HUVEC [16] = assay: Antiangiogenic activity in HUVEC assessed as reduction of cord length at 0.0001 ug/ml after 24 hrs by matrigel assay relative to control; type: functional; conditions: Homo sapiens
# Procedure, shortened: (§3)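 Matrigel was polymerised in wells (15 min rt, then 30 min 37 °C). HUVECs (2 × 10⁵ cells/mL) were added with compound and incubated 24 h, then imaged by inverted microscope. Cord length and junction number were scored semi-quantitatively versus untreated control (− none to +++ same as control).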
# HUVEC [17] = assay: Antiangiogenic activity in HUVEC assessed as reduction of number of junctions at 0.00001 ug/ml after 24 hrs by matrigel assay relative to control; type: functional, cell-based; conditions: Homo sapiens; procedure, shortened: as §2
# HUVEC [18] = assay: Antiangiogenic activity in HUVEC assessed as reduction of cord length at 0.00001 ug/ml after 24 hrs by matrigel assay relative to control; type: functional, cell-based; conditions: Homo sapiens; procedure, shortened: as §2
# HUVEC [19] = assay: Antiangiogenic activity in HUVEC assessed as reduction of number of junctions at 0.0001 ug/ml after 24 hrs by matrigel assay relative to control; type: functional; conditions: Homo sapiens; procedure, shortened: as §3
# Neisseria gonorrhoeae [20] = assay: Antibacterial activity against Neisseria gonorrhoeae assessed per disc; type: functional
# Micrococcus luteus = assay: Antibacterial activity against Micrococcus luteus assessed per disc; type: functional
# [21] = Displacement of [3H]colchicine from tubulin at 1 uM after 10 mins
# Procedure, shortened: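 [³H]colchicine binding: 1.0 μM tubulin with 5.0 μM [³H]colchicine and compound, incubated 10 min at 37 °C. The tubulin–colchicine complex was separated from unbound label by retention on DEAE-cellulose filters. Result is inhibition of radiolabel binding.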
# [22] = Displacement of [3H]colchicine from tubulin at 5 uM after 10 mins
# Procedure, shortened: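 Purified tubulin 1.0 μM incubated with 5.0 μM [³H]colchicine and test compound for 10 min at 37 °C. Tubulin–colchicine complex retained on DEAE-cellulose filters to separate it from unbound label. Read-out is the percent inhibition of radiolabel binding.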
# [23] = Inhibition of purified tubulin assembly after 20 mins
# Procedure, shortened: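 Purified tubulin at 10 μM in 0.8 M monosodium glutamate (pH 6.6), 0.4 mM GTP and 4% (v/v) DMSO, with varying compound concentrations. Extent of assembly was measured after 20 min at 30 °C.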
smiles,measurement,setting,value
COc1ccc(/C=C\c2cc(I)c(OC)c(I)c2)cc1OP(=O)([O-])[O-].[Li+].[Li+],GI50,BXPC-3,0.37 µg/mL
same,MIC,Neisseria gonorrhoeae [1],< 0.5 µg/mL
same,solubility,[2],>= 4 mg/ml
same,EC50,P388,0.021 µg/mL
same,GI50,NCI-H460,0.05 µg/mL
same,GI50,SF-268,0.05 µg/mL
same,GI50,DU-145,0.032 µg/mL
COc1ccc(/C=C\c2cc(I)c(OC)c(OC)c2)cc1OP(=O)([O-])[O-].[K+].[K+],Activity,HUVEC [3],1%
same,Activity,HUVEC [4],75%
same,IC50,HUVEC [5],0.00025 µg/mL
same,GI50,BXPC-3,0.381 µg/mL
same,solubility,[2],14 mg/mL
same,EC50,P388,0.0021 µg/mL
same,GI50,[6],0.37 µg/mL
same,GI50,SW-1736,> 10 µg/mL
same,GI50,NCI-H460,0.0043 µg/mL
same,GI50,SF-268,0.0057 µg/mL
same,Activity,HUVEC [7],50%
same,GI50,DU-145,0.0038 µg/mL
same,growth at 0.001 µg/mL,HUVEC [8],10%
same,GI50,KM-20L2,0.41 µg/mL
same,Activity,HUVEC [9],77%
same,growth at 10 pg/mL,HUVEC [10],95%
same,GI50,MCF7,0.0064 µg/mL
COc1ccc(/C=C\c2cc(I)c(OC)c(I)c2)cc1OP(=O)([O-])[O-].[K+].[K+],Activity,HUVEC [11],15%
same,Activity,HUVEC [3],33%
same,GI50,SK-N-AS,0.002 µg/mL
same,IC50,HUVEC [5],0.0049 µg/mL
same,GI50,BXPC-3,0.44 µg/mL
same,MIC,Neisseria gonorrhoeae [1],< 0.5 µg/mL
same,solubility,[2],22 mg/mL
same,GI50,SK-N-SH,0.0075 µg/mL
same,EC50,P388,0.0034 µg/mL
same,GI50,[6],0.38 µg/mL
same,GI50,SW-1736,> 10 µg/mL
same,Activity,HUVEC [12],75%
same,GI50,IMR-32,0.081 µg/mL
same,GI50,NCI-H460,0.046 µg/mL
same,Activity,HUVEC [13],75%
same,GI50,SF-268,0.053 µg/mL
same,GI50,DU-145,0.028 µg/mL
same,growth at 0.001 µg/mL,HUVEC [8],88%
same,growth at 0.0001 µg/mL,"HUVEC [9]; Homo sapiens, HUVEC, 24 h, read-out: Activity",96%
same,GI50,MCF7,0.05 µg/mL
COc1ccc(/C=C\c2cc(I)c(OC)c(OC)c2)cc1OP(=O)(O)O,Activity,HUVEC [14],Active
same,Activity,HUVEC [4]; Homo sapiens,Active
same,Activity,HUVEC [15],Active
same,Activity,HUVEC [16],inactive
same,Activity,HUVEC [17],inactive
same,Activity,HUVEC [12]; Homo sapiens,Active
same,Activity,HUVEC [13]; Homo sapiens,Active
same,Activity,HUVEC [18],inactive
same,Activity,HUVEC [7]; Homo sapiens,Active
same,Activity,HUVEC [19],inactive
COc1ccc(/C=C\c2cc(OC)c(OC)c(OC)c2)cc1O [COMBRETASTATIN A4],MIC,Neisseria gonorrhoeae [20],25 µg
same,GI50,BXPC-3,0.39 µg/mL
same,MIC,Micrococcus luteus,25 µg
same,EC50,P388,0.0003 µg/mL
same,GI50,NCI-H460,0.0006 µg/mL
same,inhibition,[21],81%
same,GI50,SF-268,< 0.001 µg/mL
same,GI50,DU-145,0.0008 µg/mL
same,inhibition,[22],95%
same,GI50,KM-20L2,0.061 µg/mL
COc1ccc(/C=C\c2cc(OC)c(OC)c(OC)c2)cc1OP(=O)([O-])[O-].[Na+].[Na+] [FOSBRETABULIN DISODIUM],GI50,BXPC-3,0.23 µg/mL
same,EC50,P388,0.0004 µg/mL
same,GI50,NCI-H460,0.029 µg/mL
same,GI50,SF-268,0.036 µg/mL
same,IC50,[23],> 40 µM
same,GI50,DU-145,0.0072 µg/mL
same,GI50,KM-20L2,0.034 µg/mL

# From ChEMBL document CHEMBL2021780, “Antineoplastic agents. 548. Synthesis of iodo- and diiodocombstatin phosphate prodrugs” (J Nat Prod, 2012)
